Test results taken from ChEMBL document CHEMBL1129531, “2-substituted piperazines as constrained amino acids. Application to the synthesis of potent, non carboxylic acid inhibitors of farnesyltransferase” (J Med Chem, 1996).
Values after ≈ are worked out from the molar mass of the structure shown.

Columns and labels:
Rat1 = assay: Highest nontoxic concentration in RAT1 cells; type: functional
In short: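 Cultured RAT1 cells; viability assessed by viable staining with MTT. Value is the highest nontoxic concentration, i.e. the concentration compatible with ≥90% cell survival.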

[1] = target: Protein farnesyltransferase (Homo sapiens, UniProt P49354+P49356); assay: Inhibition of [3H]FPP incorporation into Ha-Ras by Farnesyltransferase; type: protein-complex assay
In short: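 Recombinant human Ha-Ras protein as acceptor, with [³H]FPP as farnesyl donor. Read-out is FTase-catalyzed radiolabel incorporation into Ha-Ras. IC50 is the concentration giving 50% inhibition, reported ±SEM with the number of determinations given.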

[2] = target: Protein farnesyltransferase (Rattus norvegicus, UniProt Q02293+Q04631); assay: Inhibition of post-traslational processing of Ras protein in RAT1 cell line; type: functional, cell-based
In short: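 RAT1 cells transformed with viral Ha-ras were incubated with compound for 24 h, then lysed. Ras was immunoprecipitated and resolved by denaturing gel electrophoresis to detect inhibition of post-translational processing (farnesylation). IC50 derived.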

[3] = Inhibition of human Geranylgeranyl transferase type I
In short: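 Recombinant human GGTase I. IC50 reported ±SEM with the number of determinations given.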

[4] = Inhibition of anchorage-independent growth of ras-transformed cells in soft agar; type: functional
In short: (§1)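 RAT1 cells transformed with v-ras or v-raf were grown in soft agar with compound. MIC is the minimum concentration reducing the size and number of colonies relative to vehicle-treated control. A v-mos-transformed cell line served as control, tested up to 2.5 µM.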

[5] = target: Geranylgeranyl transferase type I (Bos taurus, UniProt P29702+Q5EAD5); assay: Inhibition of bovine Geranylgeranyl transferase type I; type: protein-complex assay
In short: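 Type-I GGTase from bovine source. IC50 reported ±SEM with the number of determinations given.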

[6] = Inhibition of anchorage-independent growth of raf-transformed cells in soft agar; type: functional; in short: as §1

Structure (SMILES) | CTE (Rat1) | IC50 [1] | IC50 [2] | IC50 [3] | MIC [4] | IC50 [5] | MIC [6]
N[C@@H](CS)CN1CCN(C(=O)c2cccc3ccccc23)C[C@@H]1CCOC1CC1 | 25 µM | 1 nM | 500 nM | 3.9 µM | 2.5 µM (≈ 1.03 µg/mL) |  | 
CCCC[C@H]1CN(C(=O)c2cccc3ccccc23)CCN1C[C@@H](N)CS | 10 µM | 1 nM | 500 nM |  | 10 µM (≈ 3.86 µg/mL) | 160 nM | > 10 µM
COCC[C@H]1CN(C(=O)c2cccc3ccccc23)CCN1C[C@@H](N)CS | >100 µM | 3 nM | 500 nM |  | 10 µM (≈ 3.88 µg/mL) | 10000 nM | > 50 µM
CCCC[C@H]1CN(C(=O)c2ccccc2)CCN1C[C@@H](N)CS |  | 24 nM |  |  |  |  | 
CCCC[C@H]1CN(C(=O)c2cccc(C)c2C)CCN1C[C@@H](N)CS |  | 5 nM |  |  |  | 360 nM | 
Cc1cccc(C(=O)N2CCN(C[C@@H](N)CS)CC2)c1C |  | 160 nM |  |  |  | 2800 nM | 
CC[C@H]1CN(C(=O)c2cccc(C)c2C)CCN1C[C@@H](N)CS |  | 68 nM |  |  |  |  | 
